Test results taken from ChEMBL document CHEMBL4049392, “New azole derivatives showing antimicrobial effects and their mechanism of antifungal activity by molecular modeling studies” (Eur J Med Chem, 2017).

What was measured:
[1] = system: Candida albicans; assay: Anti-fungal activity against Candida albicans ATCC 90028 after 48 hrs by broth microdilution method; format: functional; conditions: ATCC 90028, 48 h
How it was run: (§1)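 CLSI broth microdilution in RPMI 1640 (with glutamine, without bicarbonate) buffered to pH 7.0 with MOPS. Inoculum was prepared from 24 h Sabouraud dextrose agar subcultures, final 0.5 to 2.5 10^3 cfu/mL. Twofold dilutions were made from DMSO stocks. Incubated 35 °C for 48 h. MIC was the lowest concentration with no visible growth; for the fluconazole reference, MIC was taken at about 80% growth inhibition versus control.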

[2] = system: Pichia kudriavzevii; assay: Anti-fungal activity against Candida krusei ATCC 6258 after 48 hrs by broth microdilution method; format: functional; conditions: ATCC 6258, 48 h; how it was run: as §1
[3] = system: Candida parapsilosis; assay: Anti-fungal activity against Candida parapsilosis ATCC 90018 after 48 hrs by broth microdilution method; format: functional; conditions: Lodderomyces parapsilosis, ATCC 90018, 48 h; how it was run: as §1
[4] = system: Nakaseomyces glabratus; assay: Anti-fungal activity against drug-resistant Candida glabrata after 48 hrs by broth microdilution method; format: functional
How it was run: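 Clinical resistant C. glabrata isolate, stored frozen in glycerol and subcultured twice on Sabouraud dextrose agar. CLSI broth microdilution in RPMI 1640 (glutamine, no bicarbonate) buffered to pH 7.0 with MOPS. Inoculum from 24 h subcultures, final 0.5 to 2.5 x10^3 cfu/mL. DMSO-dissolved compounds in twofold dilutions, 35 C for 48 h. MIC is the lowest concentration giving complete visual growth inhibition; fluconazole reference read at about 80% inhibition.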

[5] = system: Candida albicans; assay: Antibiofilm activity against Candida albicans SC5314 after 24 hrs by spectrophotometric method; format: functional
How it was run: (§2)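 Biofilms were grown on Calgary device pegs from a 10^6 cfu/mL inoculum for 24 h at 37 °C. Pegs were rinsed in saline, then challenged with twofold dilutions for 24 h at 35 °C. Biofilm was recovered by 5 min sonication into RPMI 1640 with 2% glucose and incubated overnight. OD was read at 550 nm plus visual turbidity. MBEC was the lowest concentration preventing regrowth. MBIC was the minimum concentration preventing initial biofilm formation, judged by visual turbidity.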

[6] = system: Staphylococcus aureus; assay: Antibacterial activity against Staphylococcus aureus ATCC 29213 after 18 to 24 hrs by broth microdilution method; format: functional
How it was run: (§3)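 CLSI broth microdilution in Mueller Hinton broth, with inoculum from 24 h Mueller Hinton agar subcultures, final about 5 10^5 cfu/mL. Compounds were dissolved in DMSO and tested as twofold dilutions in wells. Plates were incubated at 35 °C for 18–24 h. MIC was read as the lowest concentration completely inhibiting visible growth. Ciprofloxacin was the reference.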

[7] = system: Enterococcus faecalis; assay: Antibacterial activity against Enterococcus faecalis ATCC 29212 after 18 to 24 hrs by broth microdilution method; format: functional; how it was run: as §3
[8] = system: Escherichia coli; assay: Antibacterial activity against Escherichia coli ATCC 25922 after 18 to 24 hrs by broth microdilution method; format: functional; how it was run: as §3
[9] = system: Pseudomonas aeruginosa; assay: Antibacterial activity against Pseudomonas aeruginosa ATCC 27853 after 18 to 24 hrs by broth microdilution method; format: functional; how it was run: as §3
[10] = Cytotoxicity against human U937 cells assessed as cell viability at 10 to 100 ug/ml after 48 hrs by MTT assay relative to control; format: cell-based, U-937; conditions: read-out: Activity
How it was run: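 U937 human monocytic cells, 4 10^3 per well in RPMI-1640 with 10% FBS, L-glutamine, penicillin and streptomycin, at 37 °C and 5% CO2. Compounds in DMSO were added at five final concentrations for 48 h, in triplicate. MTT was added for 4 h, formazan was dissolved overnight in SDS/23% DMF, and OD was read at 570 nm. Results are % reduction in viable cells versus control.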

[11] = system: Candida albicans; assay: Antibiofilm activity against Candida albicans SC5314 after 24 hrs by turbidity assay; format: functional; how it was run: as §2

In the case of `Cl.O=C(OC(Cn1ccnc1)c1ccccc1)c1ccc(-c2ccccc2)cc1` (stereo not drawn), the MIC [1] is reported as 0.125 µg/mL, the MIC [2] is reported as 8 µg/mL and the MIC [3] is reported as 0.125 µg/mL. The MIC [4] was 2 µg/mL, the MBEC [5] was 1024 µg/mL and the MIC [6] was 512 µg/mL. The MIC [7] was 128 µg/mL, the MIC [8] was 512 µg/mL and the MIC [9] was 256 µg/mL. The viability at 48 h [10] was 70 to 80% and the MBIC [11] was 8 µg/mL.

`Cl.O=C(/C=C/c1ccccc1)OC(Cn1ccnc1)c1ccccc1` (stereo not drawn) gave an MIC [1] of 1 µg/mL, an MIC [2] of 16 µg/mL and an MIC [3] of 1 µg/mL. For the same compound, the MIC [4] was 8 µg/mL, the MBEC [5] was 1024 µg/mL and the MIC [6] was 8 µg/mL. The MIC [7] was 64 µg/mL, the MIC [8] was 512 µg/mL and the MIC [9] was 256 µg/mL. For the same compound, the viability at 48 h [10] was 70 to 80% and the MBIC [11] was 8 µg/mL.

With `CCCC(=O)OC(Cn1ccnc1)c1ccc(Cl)cc1.Cl` (stereo not drawn) the MIC [1] was 0.5 µg/mL, the MIC [2] was 4 µg/mL and the MIC [3] was 1 µg/mL. The MIC [4] was 16 µg/mL, the MBEC [5] was 1024 µg/mL and the MIC [6] was 64 µg/mL. For the same compound, the MIC [7] was 256 µg/mL, the MIC [8] was 512 µg/mL and the MIC [9] was 256 µg/mL. It also gave a viability at 48 h [10] of 70 to 80% and an MBIC [11] of over 32 µg/mL.
